Assays:
GPR35 [1] = biological target: T1, GPR35 (Homo sapiens, UniProt Q9HC97); format: cell-based; details: 10 μM Zaprinast as agonist
In short: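 Antagonism measured against a 10 μM Zaprinast agonist challenge in U2OS cells permanently expressing HA-GPR35a and βarr2-GFP. Concentration-effect curves for agonist-mediated receptor activation were analysed by nonlinear regression and fitted to sigmoidal dose-response curves to obtain IC50.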

GPR35 [2] = biological target: T1, GPR35; details: read-out: IC50, antagonism at GPR35; previously identified screening hits; cited from earlier work

T1 sequence (Q9HC97 whole entry): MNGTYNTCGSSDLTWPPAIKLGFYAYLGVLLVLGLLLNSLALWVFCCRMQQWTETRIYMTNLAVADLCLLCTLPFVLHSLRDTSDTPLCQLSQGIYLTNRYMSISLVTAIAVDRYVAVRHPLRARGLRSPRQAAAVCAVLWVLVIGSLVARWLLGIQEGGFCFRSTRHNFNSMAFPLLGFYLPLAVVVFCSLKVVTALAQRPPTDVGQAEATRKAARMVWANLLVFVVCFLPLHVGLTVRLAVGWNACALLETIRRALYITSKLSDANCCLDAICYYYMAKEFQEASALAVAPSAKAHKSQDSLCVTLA

Structure (SMILES)	activity as GPR35 antagonist (in words) (GPR35 [1])	IC50 (GPR35 [2]) [nM]
O=C(Nc1ccc2nc(SCc3ccc(Cl)cc3)sc2c1)c1ccccc1C(=O)N1CCCCC1 [Compound 2]	devoid of activity	
O=C(Nc1ccc2nc(SCc3ccc(Cl)cc3)sc2c1)c1ccccc1C(=O)N1CCCC1 [Compound 3]	devoid of activity	
O=C(Nc1ccc2nc(SCc3ccncc3)sc2c1)c1ccccc1C(=O)N1CCOCC1 [Compound 9]	inactive	
CNC(=S)NN=Cc1c(C(=O)OC)cnn1-c1ccc(F)cc1F [Compound 13]		160
